Converted amounts (≈) assume the structure as drawn.
What was measured:
Assay type in all cases: functional
[1] = tested on: Aspergillus fumigatus; assay: Antimicrobial activity against Aspergillus fumigatus isolate 42 by CLSI M38-A2 broth microdilution method
Procedure, shortened: (§1)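 CLSI M38-A2 broth microdilution with posaconazole. MIC taken as the lowest concentration with no visible growth at 48 h. C. parapsilosis ATCC 22019 and C. krusei ATCC 6258 were included as QC strains in every run.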

[2] = tested on: Aspergillus fumigatus; assay: Antimicrobial activity against Aspergillus fumigatus isolate 48 by CLSI M38-A2 broth microdilution method
[3] = tested on: Aspergillus fumigatus; assay: Antimicrobial activity against Aspergillus fumigatus isolate 44 by oxygen consumption method
[4] = tested on: Aspergillus fumigatus; assay: Antimicrobial activity against Aspergillus fumigatus isolate 49 by oxygen consumption method
[5] = tested on: Aspergillus fumigatus; assay: Antimicrobial activity against Aspergillus fumigatus isolate 50 by CLSI M38-A2 broth microdilution method
[6] = tested on: Aspergillus fumigatus; assay: Antimicrobial activity against Aspergillus fumigatus isolate 8 after 24 hrs by Etest; conditions: isolate 8, 24 h
[7] = tested on: Aspergillus fumigatus; assay: Antimicrobial activity against Aspergillus fumigatus isolate 10 after 24 hrs by Etest; conditions: isolate 10, 24 h
Procedure, shortened: (§2)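 Posaconazole Etest strips placed on RPMI 1640 agar with 2% glucose, pH 7.0, and run per the strip maker's instructions. Incubation at 35°C, with the MIC read at 24 h and at 48 h.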

[8] = tested on: Aspergillus fumigatus; assay: Antimicrobial activity against Aspergillus fumigatus isolate 12 after 24 hrs by Etest; conditions: isolate 12, 24 h; procedure, shortened: as §2
[9] = tested on: Aspergillus fumigatus; assay: Antimicrobial activity against Aspergillus fumigatus isolate 16 after 24 hrs by Etest; conditions: isolate 16, 24 h; procedure, shortened: as §2
[10] = tested on: Aspergillus fumigatus; assay: Antimicrobial activity against Aspergillus fumigatus isolate 17 after 24 hrs by Etest; conditions: isolate 17, 24 h; procedure, shortened: as §2
[11] = tested on: Aspergillus fumigatus; assay: Antimicrobial activity against Aspergillus fumigatus isolate 27 after 24 hrs by Etest; conditions: isolate 27, 24 h
Procedure, shortened: (§3)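 Etest strips on RPMI 1640 agar with 2% glucose, pH 7.0, run per manufacturer's instructions. Incubated at 35°C; MIC read at 24 h.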

[12] = tested on: Aspergillus fumigatus; assay: Antimicrobial activity against Aspergillus fumigatus isolate 29 after 24 hrs by Etest; conditions: isolate 29, 24 h; procedure, shortened: as §3
[13] = tested on: Aspergillus fumigatus; assay: Antimicrobial activity against Aspergillus fumigatus isolate 30 after 24 hrs by Etest; conditions: isolate 30, 24 h; procedure, shortened: as §3
[14] = tested on: Aspergillus fumigatus; assay: Antimicrobial activity against Aspergillus fumigatus isolate 32 after 24 hrs by Etest; conditions: isolate 32, 24 h
Procedure, shortened: (§4)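 Posaconazole Etest strips on RPMI 1640 agar with 2% glucose, pH 7.0, run per the strip maker's instructions. Incubated at 35°C. MIC read at 24 h and at 48 h, matching the time in each line.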

[15] = tested on: Aspergillus fumigatus; assay: Antimicrobial activity against Aspergillus fumigatus isolate 2 after 48 hrs by Etest; conditions: isolate 2, 48 h; procedure, shortened: as §2
[16] = tested on: Aspergillus fumigatus; assay: Antimicrobial activity against Aspergillus fumigatus isolate 10 after 48 hrs by Etest; conditions: isolate 10, 48 h; procedure, shortened: as §2
[17] = tested on: Aspergillus fumigatus; assay: Antimicrobial activity against Aspergillus fumigatus isolate 18 after 48 hrs by Etest; conditions: isolate 18, 48 h; procedure, shortened: as §2
[18] = tested on: Aspergillus fumigatus; assay: Antimicrobial activity against Aspergillus fumigatus isolate 20 after 48 hrs by Etest; conditions: isolate 20, 48 h; procedure, shortened: as §2
[19] = tested on: Aspergillus fumigatus; assay: Antimicrobial activity against Aspergillus fumigatus isolate 23 after 48 hrs by Etest; conditions: isolate 23, 48 h
Procedure, shortened: (§5)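 Etest strips on RPMI 1640 agar with 2% glucose, pH 7.0, run per manufacturer's instructions. Incubated at 35°C; MIC read at 48 h.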

[20] = tested on: Aspergillus fumigatus; assay: Antimicrobial activity against Aspergillus fumigatus isolate 24 after 48 hrs by Etest; conditions: isolate 24, 48 h; procedure, shortened: as §5
[21] = tested on: Aspergillus fumigatus; assay: Antimicrobial activity against Aspergillus fumigatus isolate 28 after 48 hrs by Etest; conditions: isolate 28, 48 h; procedure, shortened: as §5
[22] = tested on: Aspergillus fumigatus; assay: Antimicrobial activity against Aspergillus fumigatus isolate 36 after 48 hrs by Etest; conditions: isolate 36, 48 h; procedure, shortened: as §4
[23] = tested on: Aspergillus fumigatus; assay: Antimicrobial activity against Aspergillus fumigatus isolate 39 after 48 hrs by Etest; conditions: isolate 39, 48 h; procedure, shortened: as §4
[24] = tested on: Aspergillus fumigatus; assay: Antimicrobial activity against Aspergillus fumigatus isolate 44 after 48 hrs by Etest; conditions: isolate 44, 48 h
[25] = tested on: Aspergillus fumigatus; assay: Antimicrobial activity against Aspergillus fumigatus isolate 46 after 48 hrs by Etest; conditions: isolate 46, 48 h
[26] = tested on: Aspergillus fumigatus; assay: Antimicrobial activity against Aspergillus fumigatus isolate 48 after 48 hrs by Etest; conditions: isolate 48, 48 h
[27] = tested on: Aspergillus fumigatus; assay: Antimicrobial activity against Aspergillus fumigatus isolate 3 by oxygen consumption method
Procedure, shortened: (§6)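 Conidial suspension in RPMI 1640 broth, 1.5 ml, with two drug concentrations (0.25 and 2 μg/ml). Tubes agitated 12 h at 37°C in a biological oxygen monitor. Available oxygen monitored continuously and quantified to assign the MIC.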

[28] = tested on: Aspergillus fumigatus; assay: Antimicrobial activity against Aspergillus fumigatus isolate 4 by oxygen consumption method
Procedure, shortened: (§7)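 Conidial suspension in RPMI 1640 broth, tested at two posaconazole levels (0.25 and 2 μg/ml). Agitated for 12 h at 37°C in a biological oxygen monitor. MIC derived from continuous monitoring and quantification of the available oxygen.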

[29] = tested on: Aspergillus fumigatus; assay: Antimicrobial activity against Aspergillus fumigatus isolate 5 by oxygen consumption method
[30] = tested on: Aspergillus fumigatus; assay: Antimicrobial activity against Aspergillus fumigatus isolate 11 by oxygen consumption method
Procedure, shortened: (§8)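 Conidial suspension in RPMI 1640 broth with posaconazole at 0.25 and 2 μg/ml. Tubes agitated 12 h at 37°C in a biological oxygen monitor. Available oxygen was monitored continuously, and the MIC was assigned from the oxygen quantification.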

[31] = tested on: Aspergillus fumigatus; assay: Antimicrobial activity against Aspergillus fumigatus isolate 15 by oxygen consumption method; procedure, shortened: as §8
[32] = tested on: Aspergillus fumigatus; assay: Antimicrobial activity against Aspergillus fumigatus isolate 22 by oxygen consumption method; procedure, shortened: as §6
[33] = tested on: Aspergillus fumigatus; assay: Antimicrobial activity against Aspergillus fumigatus isolate 36 by oxygen consumption method; procedure, shortened: as §7
[34] = tested on: Aspergillus fumigatus; assay: Antimicrobial activity against Aspergillus fumigatus isolate 2 by CLSI M38-A2 broth microdilution method
Procedure, shortened: (§9)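 Posaconazole broth microdilution follows CLSI M38-A2. The MIC is the lowest concentration with no visible growth at 48 h. Candida parapsilosis ATCC 22019 and Candida krusei ATCC 6258 were included as QC strains in every run.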

[35] = tested on: Aspergillus fumigatus; assay: Antimicrobial activity against Aspergillus fumigatus isolate 11 by CLSI M38-A2 broth microdilution method; procedure, shortened: as §9
[36] = tested on: Aspergillus fumigatus; assay: Antimicrobial activity against Aspergillus fumigatus isolate 14 by CLSI M38-A2 broth microdilution method; procedure, shortened: as §9
[37] = tested on: Aspergillus fumigatus; assay: Antimicrobial activity against Aspergillus fumigatus isolate 15 by CLSI M38-A2 broth microdilution method; procedure, shortened: as §9
[38] = tested on: Aspergillus fumigatus; assay: Antimicrobial activity against Aspergillus fumigatus isolate 18 by CLSI M38-A2 broth microdilution method; procedure, shortened: as §9
[39] = tested on: Aspergillus fumigatus; assay: Antimicrobial activity against Aspergillus fumigatus isolate 19 by CLSI M38-A2 broth microdilution method; procedure, shortened: as §9
[40] = tested on: Aspergillus fumigatus; assay: Antimicrobial activity against Aspergillus fumigatus isolate 23 by CLSI M38-A2 broth microdilution method
Procedure, shortened: (§10)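 Reference broth microdilution per CLSI M38-A2. MIC read as absence of visible growth at 48 h. C. parapsilosis ATCC 22019 and C. krusei ATCC 6258 QC strains run in each test session.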

[41] = tested on: Aspergillus fumigatus; assay: Antimicrobial activity against Aspergillus fumigatus isolate 30 by CLSI M38-A2 broth microdilution method; procedure, shortened: as §10
[42] = tested on: Aspergillus fumigatus; assay: Antimicrobial activity against Aspergillus fumigatus isolate 36 by CLSI M38-A2 broth microdilution method; procedure, shortened: as §1
[43] = tested on: Aspergillus fumigatus; assay: Antimicrobial activity against Aspergillus fumigatus isolate 37 by CLSI M38-A2 broth microdilution method; procedure, shortened: as §1
[44] = tested on: Aspergillus fumigatus; assay: Antimicrobial activity against Aspergillus fumigatus isolate 39 by CLSI M38-A2 broth microdilution method; procedure, shortened: as §1

SMILES: CC[C@@H]([C@H](C)O)n1ncn(-c2ccc(N3CCN(c4ccc(OC[C@@H]5CO[C@@](Cn6cncn6)(c6ccc(F)cc6F)C5)cc4)CC3)cc2)c1=O [POSACONAZOLE]
- MIC [1]: 0.06 µg/mL (≈ 0.0856 µM)
- MIC [2]: 0.125 µg/mL (≈ 0.178 µM)
- MIC [3]: ≤ 0.25 µg/mL
- MIC [4]: ≥ 0.5 µg/mL
- MIC [5]: 0.125 µg/mL (≈ 0.178 µM)
- MIC [6]: 0.25 µg/mL (≈ 0.357 µM)
- MIC [7]: 0.125 µg/mL (≈ 0.178 µM)
- MIC [8]: 0.25 µg/mL (≈ 0.357 µM)
- MIC [9]: 0.125 µg/mL (≈ 0.178 µM)
- MIC [10]: 0.125 µg/mL (≈ 0.178 µM)
- MIC [11]: 0.125 µg/mL (≈ 0.178 µM)
- MIC [12]: 0.25 µg/mL (≈ 0.357 µM)
- MIC [13]: 0.5 µg/mL (≈ 0.713 µM)
- MIC [14]: 0.25 µg/mL (≈ 0.357 µM)
- MIC [15]: 1 µg/mL (≈ 1.43 µM)
- MIC [16]: 0.25 µg/mL (≈ 0.357 µM)
- MIC [17]: 0.25 µg/mL (≈ 0.357 µM)
- MIC [18]: 0.25 µg/mL (≈ 0.357 µM)
- MIC [19]: 0.25 µg/mL (≈ 0.357 µM)
- MIC [20]: 0.125 µg/mL (≈ 0.178 µM)
- MIC [21]: 0.25 µg/mL (≈ 0.357 µM)
- MIC [22]: 0.06 µg/mL (≈ 0.0856 µM)
- MIC [23]: 2 µg/mL (≈ 2.85 µM)
- MIC [24]: 0.06 µg/mL (≈ 0.0856 µM)
- MIC [25]: 0.125 µg/mL (≈ 0.178 µM)
- MIC [26]: ≤ 0.03 µg/mL
- MIC [27]: ≥ 0.5 µg/mL
- MIC [28]: ≥ 0.5 µg/mL
- MIC [29]: ≥ 0.5 µg/mL
- MIC [30]: ≤ 0.25 µg/mL
- MIC [31]: ≤ 0.25 µg/mL
- MIC [32]: ≤ 0.25 µg/mL
- MIC [33]: ≤ 0.25 µg/mL
- MIC [34]: 0.5 µg/mL (≈ 0.713 µM)
- MIC [35]: 0.25 µg/mL (≈ 0.357 µM)
- MIC [36]: 0.125 µg/mL (≈ 0.178 µM)
- MIC [37]: 0.06 µg/mL (≈ 0.0856 µM)
- MIC [38]: 0.125 µg/mL (≈ 0.178 µM)
- MIC [39]: 0.5 µg/mL (≈ 0.713 µM)
- MIC [40]: 0.125 µg/mL (≈ 0.178 µM)
- MIC [41]: 0.125 µg/mL (≈ 0.178 µM)
- MIC [42]: 0.125 µg/mL (≈ 0.178 µM)
- MIC [43]: 0.125 µg/mL (≈ 0.178 µM)
- MIC [44]: 0.06 µg/mL (≈ 0.0856 µM)

— ChEMBL document CHEMBL1649256, “Comparison of assessment of oxygen consumption, Etest, and CLSI M38-A2 broth microdilution methods for evaluation of the susceptibility of Aspergillus fumigatus to posaconazole” (2009)
